Compound activity from PubChem.
The entries come from a sample that favours hits as a whole.
HCT116 bCat-KO: beta-catenin-lacking colon tumor cell growth suppression. AID 818. viability, % at 10 µM. HCT116 beta-catenin knockout viability, CellTiter-Glo, 60 h; hits give low values. hit rate 1.5% among 140,000;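 active = viability at or under a set limit, the compound median less 4 SD, cut at about 6% in these data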;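 also: 0% = Hyamine 1622 control at 20 µM and 100% = untreated cell control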
Lung fibro prol: blocks proliferation of human lung fibroblasts | LL 47 human lung fibroblast viability, ATP luminescence; hits give low values | viability, % at 10 µM | hit rate 1.1% among 85,000 | AID 719;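 active = viability at or below 50% in the single dose screen; inactive = viability above 50%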;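 also: compound exposure lasted 72 h before the ATP readout; 100% = median luminescence of untreated cell-only wells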
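Signal: luminescent ATP detection, CellTiter-Glo; assay system: LL 47 human lung fibroblasts; input: 1,150 cells/well; incubation: overnight cell rest, 72 h compound treatment at 37 °C; measure: % viability versus median cells-only luminescence; medium: IMEM growth medium with 15% fetal bovine serum; dosing: compound addition at 0.1% DMSO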
H69AR growth 86K: blocks growth of human H69AR lung tumor cells | H69AR lung tumor viability, ATP luminescence, 72 h; hits give low values | viability, % at 10 µM | hit rate 6% among 85,000 | AID 598;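 active = viability at or below 40%; inactive = viability above 40%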;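 also: multidrug resistant small cell line overexpressing MRP-1 efflux transporter; 100% = mean luminescence of untreated control wells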
HUVEC inhibit: blocks proliferation of human endothelial cells | HUVEC proliferation, CellTiter-Glo luminescence, 72 h; hits give low values | viability, % at 10 µM (by protocol) | hit rate 1.1% among 86,000;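 active = viability at or below 30%; inactive = viability above 30%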;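 also: 100% = median luminescence of DMSO-only cell control wells on each plate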
PTEN del growth: PTEN-deleted cell growth suppression | HCT116 PTEN-null viability, CellTiter-Glo, 60 h; hits give low values | viability, % at 10 µM | hit rate 1.2% among 140,000 | AID 827;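 active = viability at or below a set limit, 4 SD under the median of all tested compounds, cut at about 3.7% in these data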;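 also: PTEN knockout HCT116 line with beta catenin targeted HCT116 as companion control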
The depositor's hits bear a star.

CCOc1ccc(/C=C/C(=O)c2ccccc2)cc1OC was read as HCT116 bCat-KO 8.8 and PTEN del growth 7.4.
Screening Cc1ccc(C2CC2C(=O)NNC(=S)Nc2cccc(Cl)c2)cc1 (configuration not stated) returned HCT116 bCat-KO 84.5, Lung fibro prol 91.3, H69AR growth 86K 16.7*, HUVEC inhibit 69.1 and PTEN del growth 80.3.
Screening Cc1ccc2nsnc2c1S(=O)(=O)N(Cc1cc2cccc(C)c2[nH]c1=O)CC1CCCO1 (configuration not stated) returned HCT116 bCat-KO 60.4, Lung fibro prol 90.5, H69AR growth 86K 10.3*, HUVEC inhibit 60.1 and PTEN del growth 56.6.
Screening CN(C)S(=O)(=O)c1ccc2nc(NC(=O)c3cccnc3)sc2c1 returned HCT116 bCat-KO 93.3, Lung fibro prol 95.9, H69AR growth 86K 88.9, HUVEC inhibit 85.6 and PTEN del growth 92.2.
`Oc1ccc(Nc2nc(-c3ccc4ccccc4c3)cs2)cc1` gave HCT116 bCat-KO 22.6, Lung fibro prol 46.9*, H69AR growth 86K 19.2*, HUVEC inhibit 55.5 and PTEN del growth 30.1.
Screening CCOc1ccc(C(=O)N/N=C/c2cccc3cccnc23)cc1 returned HCT116 bCat-KO 10.0 and PTEN del growth 8.0.
Cc1[nH]n(-c2ccc([N+](=O)[O-])cc2)c(=O)c1C=NCCN1CCN(C(=O)c2ccc(Br)cc2)CC1 was read as HCT116 bCat-KO 57.7, Lung fibro prol 70.9, H69AR growth 86K 39.5*, HUVEC inhibit 66.0 and PTEN del growth 53.9.
Cc1ccc2cc(CN(CC3CCCO3)C(=O)NC3CCCCC3)c(=O)[nH]c2c1C (configuration not stated) was read as HCT116 bCat-KO 84.6, Lung fibro prol 81.5, H69AR growth 86K 28.1*, HUVEC inhibit 82.8 and PTEN del growth 81.5.
`O=C(Nc1nc2ccccc2n1CCOc1ccc(Cl)cc1)c1ccco1` gave HCT116 bCat-KO 5.4*, Lung fibro prol 58.5, H69AR growth 86K 53.0, HUVEC inhibit 56.5 and PTEN del growth 6.4.
For Cc1ccc2nc(NC(=O)COC(=O)c3ccc(Br)o3)sc2c1 the results were HCT116 bCat-KO 87.6, Lung fibro prol 93.7, H69AR growth 86K 75.2, HUVEC inhibit 99.1 and PTEN del growth 86.8.
For Cc1c(C(=O)N2CCOCC2)[nH]c2c1C(=O)CC(c1ccccc1Cl)C2 (configuration not stated) the results were HCT116 bCat-KO 14.4, Lung fibro prol 62.4, H69AR growth 86K 21.9*, HUVEC inhibit 56.5 and PTEN del growth 14.8.
O=C(CSc1ccccc1[N+](=O)[O-])NC1CCS(=O)(=O)C1 (configuration not stated) was read as HCT116 bCat-KO 88.1 and PTEN del growth 92.0.
CN(CCCCCCCCC(=O)/C=N/O)Cc1ccccc1 was read as HCT116 bCat-KO 89.5, Lung fibro prol 95.6, H69AR growth 86K 24.2*, HUVEC inhibit 88.5 and PTEN del growth 94.9.
COc1ccc(S(=O)(=O)N2CCCN(CC(=O)Nc3ccc(OC)c(Cl)c3)CC2)cc1 was read as HCT116 bCat-KO 97.1, Lung fibro prol 103.1, H69AR growth 86K 2.1*, HUVEC inhibit 97.7 and PTEN del growth 92.7.
For COc1ccc2cc(C(c3nnnn3C(C)(C)C)N3CCc4ccccc4C3)c(=O)[nH]c2c1 (configuration not stated) the results were HCT116 bCat-KO 3.5*, Lung fibro prol 62.8, H69AR growth 86K 71.6, HUVEC inhibit 70.3 and PTEN del growth 4.2.
O=C(NCCN1CCOCC1)c1cc(Cl)ccc1[N+](=O)[O-] was read as HCT116 bCat-KO 100.8 and PTEN del growth 104.5.
Screening CCOC(=O)c1nc(S(C)(=O)=O)ncc1Cl returned HCT116 bCat-KO 20.2, Lung fibro prol 65.4, H69AR growth 86K 1.6*, HUVEC inhibit 77.8 and PTEN del growth 24.0.
Screening O=C1C2C3CCC(C3)C2C(=O)N1Cc1ccccc1 (configuration not stated) returned HCT116 bCat-KO 98.2 and PTEN del growth 99.9.
Cc1nc2ccccc2c2c1C(=O)N(C(C)C)C2=O was read as HCT116 bCat-KO 89.6, Lung fibro prol 106.6, H69AR growth 86K 93.7, HUVEC inhibit 104.3 and PTEN del growth 91.1.
`CS(=O)(=O)N1CCN(c2ccccc2NC(=O)c2ccc(-c3ccc(Cl)cc3Cl)o2)CC1` gave HCT116 bCat-KO 67.2, Lung fibro prol 97.4, H69AR growth 86K 69.1, HUVEC inhibit 88.7 and PTEN del growth 69.2.
Screening CCOC(=O)c1c(NC(=O)CN2CCCCC2)sc2c1CCCC2O (configuration not stated) returned HCT116 bCat-KO 70.0, Lung fibro prol 91.7, H69AR growth 86K 20.2*, HUVEC inhibit 72.8 and PTEN del growth 76.0.
`CCOc1ccc2[nH]c(=O)c(CN(Cc3ccc(F)cc3)C(=O)c3ccco3)cc2c1` gave HCT116 bCat-KO 33.9, Lung fibro prol 77.9, H69AR growth 86K 15.9*, HUVEC inhibit 48.7 and PTEN del growth 29.4.
O=C(Nc1sc2c(c1C(=O)O)CCC2)c1ccco1 was read as HCT116 bCat-KO 103.2 and PTEN del growth 103.7.
`CCn1cc([N+](=O)[O-])c(C(=O)Nc2ccn(Cc3ccccc3)n2)n1` gave HCT116 bCat-KO 105.3 and PTEN del growth 96.5.
CCOC(=O)C1=C(O)/C(=C\c2ccc(CNS(=O)(=O)c3ccc(Br)cc3)o2)N=C1C was read as HCT116 bCat-KO 86.7 and PTEN del growth 97.2.
Cn1c(NC(=O)c2ccco2)cc(=O)n(C)c1=O was read as HCT116 bCat-KO 105.8, Lung fibro prol 96.0, H69AR growth 86K 23.7*, HUVEC inhibit 98.7 and PTEN del growth 111.4.
`CCOc1ccc(-n2c(SCc3ccc([N+](=O)[O-])cc3)nnc2-c2ccc(OC)cc2)cc1` gave HCT116 bCat-KO 67.1 and PTEN del growth 62.9.
CCOc1ccc2nc(C)cc(Nc3cccc([N+](=O)[O-])c3)c2c1 was read as HCT116 bCat-KO 1.5* and PTEN del growth 1.5*.
For Cc1[nH]c2ccccc2c1C(=O)CSc1nc2ccccc2c(=O)n1CCCN1CCOCC1 the results were HCT116 bCat-KO 58.1 and PTEN del growth 57.2.
Screening N=c1c2c(ncn1Cc1ccco1)Oc1c(ccc3ccccc13)C2c1ccccc1 (configuration not stated) returned HCT116 bCat-KO 1.3* and PTEN del growth 1.6*.
Cc1ccc(S(=O)(=O)NNc2ccccc2)c(C)c1 was read as HCT116 bCat-KO 87.5 and PTEN del growth 97.0.
`Cc1nn(Cc2ccccc2Cl)c2sc(C(=O)NCc3ccc4c(c3)OCO4)cc12` gave HCT116 bCat-KO 82.4, Lung fibro prol 93.7, H69AR growth 86K 47.6, HUVEC inhibit 85.4 and PTEN del growth 79.5.
Screening CN(C)CCNC(=O)/C(=C/c1ccc(-c2ccc(Cl)cc2Cl)o1)NC(=O)c1ccccc1 returned HCT116 bCat-KO 1.9* and PTEN del growth 1.5*.
`Cc1ccc(N2C(=O)NC(C(F)(F)F)(C(F)(F)F)C3=C2CC(C)(C)CC3=O)cc1` gave HCT116 bCat-KO 91.4 and PTEN del growth 88.8.
For CCCOc1ccc(/C=C/C(=O)NCc2ccccc2)cc1 the results were HCT116 bCat-KO 98.9 and PTEN del growth 104.6.
`CCn1c2ccc(OC)cc2c2nc3ccccc3nc21` gave HCT116 bCat-KO 61.9, Lung fibro prol 87.0, H69AR growth 86K 43.6, HUVEC inhibit 76.8 and PTEN del growth 72.8.
`O=C(CSc1nnc(CCCN2C(=O)c3cccc4cccc(c34)C2=O)n1-c1ccccc1)NCCCN1CCOCC1` gave HCT116 bCat-KO 99.2 and PTEN del growth 93.8.
